Reference: ChEMBL document CHEMBL1156459, “Discovery of a small molecule antagonist of the parathyroid hormone receptor by using an N-terminal parathyroid hormone peptide probe” (Proc Natl Acad Sci U S A, 2007)
Calls of active or inactive are those of the source. The rule behind the calls is not given here. Square brackets hold non-standard residues; d marks the D form. Peptide text beside a SMILES is read from it. * marks the point of attachment. X1 = O=C(c1ccccc1-c1c2ccc(=O)cc-2oc2cc(O)ccc12)*; hArg = N=C(N)NCCCC[C@H](N)C(=O)O; Nle = CCCC[C@H](N)C(=O)O

What was measured:
[1] = molecular target: Alpha-2A adrenergic receptor (Homo sapiens) (UniProt P08913); assay: Inhibition of adrenergic alpha2A receptor at 20 uM
Alpha-2A adrenergic receptor (Homo sapiens), sequence (P08913 whole entry): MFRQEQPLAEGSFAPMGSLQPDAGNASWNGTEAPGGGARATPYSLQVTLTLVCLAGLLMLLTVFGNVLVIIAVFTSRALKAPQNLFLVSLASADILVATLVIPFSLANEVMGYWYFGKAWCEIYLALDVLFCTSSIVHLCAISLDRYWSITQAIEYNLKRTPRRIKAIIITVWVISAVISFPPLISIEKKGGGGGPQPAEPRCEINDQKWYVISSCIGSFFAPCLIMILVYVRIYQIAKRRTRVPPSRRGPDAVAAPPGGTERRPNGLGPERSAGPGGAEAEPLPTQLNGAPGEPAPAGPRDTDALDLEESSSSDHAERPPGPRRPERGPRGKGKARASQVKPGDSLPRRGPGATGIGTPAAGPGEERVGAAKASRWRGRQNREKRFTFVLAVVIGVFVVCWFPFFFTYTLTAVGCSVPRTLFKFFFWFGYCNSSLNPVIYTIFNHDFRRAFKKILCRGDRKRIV

[2] = molecular target: C-C chemokine receptor type 3 (Homo sapiens) (UniProt P51677); assay: Binding affinity to CCR3 at 20 uM
[3] = molecular target: C-X-C chemokine receptor type 3 (Homo sapiens) (UniProt P49682); assay: Inhibition of CXCR3 at 20 uM
[4] = molecular target: Alpha-2C adrenergic receptor (Homo sapiens, UniProt P18825); assay: Inhibition of adrenergic Alpha-2C receptor
Alpha-2C adrenergic receptor, sequence (P18825 whole entry): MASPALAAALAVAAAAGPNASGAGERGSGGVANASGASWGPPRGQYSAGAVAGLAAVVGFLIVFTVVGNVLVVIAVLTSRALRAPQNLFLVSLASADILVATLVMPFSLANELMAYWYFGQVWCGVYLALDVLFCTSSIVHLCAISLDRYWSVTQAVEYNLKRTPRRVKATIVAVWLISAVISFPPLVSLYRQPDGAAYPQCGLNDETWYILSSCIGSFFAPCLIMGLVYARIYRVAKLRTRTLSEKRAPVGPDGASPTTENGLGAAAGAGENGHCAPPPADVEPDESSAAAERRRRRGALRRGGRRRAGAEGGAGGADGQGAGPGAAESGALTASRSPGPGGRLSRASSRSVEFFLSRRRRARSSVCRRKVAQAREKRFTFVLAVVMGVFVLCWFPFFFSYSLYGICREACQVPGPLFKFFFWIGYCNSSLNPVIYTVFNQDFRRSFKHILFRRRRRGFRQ

[5] = molecular target: 5-hydroxytryptamine receptor 2A (Homo sapiens, UniProt P28223); assay: Inhibition of 5HT2A receptor
[6] = molecular target: T1, Parathyroid hormone/parathyroid hormone-related peptide receptor (Homo sapiens, UniProt Q03431); assay: Antagonist activity at PTH/PTH-related peptide receptor expressed in HKRK-B28 cells assessed as inhibition of parathyroid hormone (1 to 34)-induced cAMP production; type: functional, cell-based
T1 sequence (Q03431 whole entry): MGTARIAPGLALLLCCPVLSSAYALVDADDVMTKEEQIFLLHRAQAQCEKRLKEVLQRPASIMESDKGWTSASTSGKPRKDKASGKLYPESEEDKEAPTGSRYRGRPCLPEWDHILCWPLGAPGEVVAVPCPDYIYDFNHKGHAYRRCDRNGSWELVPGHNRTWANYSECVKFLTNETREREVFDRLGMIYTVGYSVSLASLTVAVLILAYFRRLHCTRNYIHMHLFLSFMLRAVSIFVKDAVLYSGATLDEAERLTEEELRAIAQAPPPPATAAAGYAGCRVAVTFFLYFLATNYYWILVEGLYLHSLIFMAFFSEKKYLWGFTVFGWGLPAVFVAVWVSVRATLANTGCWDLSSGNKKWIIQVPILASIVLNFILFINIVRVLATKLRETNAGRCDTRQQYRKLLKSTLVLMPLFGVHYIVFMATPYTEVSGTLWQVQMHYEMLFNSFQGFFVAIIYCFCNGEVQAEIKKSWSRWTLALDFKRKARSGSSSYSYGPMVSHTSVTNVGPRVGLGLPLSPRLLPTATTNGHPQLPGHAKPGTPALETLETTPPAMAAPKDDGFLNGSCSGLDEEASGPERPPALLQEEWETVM
How it was run: (§1)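 Cells lifted with EDTA after culture in DMEM with 10% FBS and refeeding 12–24 h before assay. Resuspended in HBSS/5 mM Hepes/0.1% BSA/0.5 mM IBMX, pH 7.4, and stimulated with agonist peptide with or without antagonist. cAMP read by AlphaScreen.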

[7] = molecular target: Muscarinic acetylcholine receptor M5 (Homo sapiens) (UniProt P08912); assay: Inhibition of muscarinic M5 receptor at 20 uM
Muscarinic acetylcholine receptor M5 (Homo sapiens), sequence (P08912 whole entry): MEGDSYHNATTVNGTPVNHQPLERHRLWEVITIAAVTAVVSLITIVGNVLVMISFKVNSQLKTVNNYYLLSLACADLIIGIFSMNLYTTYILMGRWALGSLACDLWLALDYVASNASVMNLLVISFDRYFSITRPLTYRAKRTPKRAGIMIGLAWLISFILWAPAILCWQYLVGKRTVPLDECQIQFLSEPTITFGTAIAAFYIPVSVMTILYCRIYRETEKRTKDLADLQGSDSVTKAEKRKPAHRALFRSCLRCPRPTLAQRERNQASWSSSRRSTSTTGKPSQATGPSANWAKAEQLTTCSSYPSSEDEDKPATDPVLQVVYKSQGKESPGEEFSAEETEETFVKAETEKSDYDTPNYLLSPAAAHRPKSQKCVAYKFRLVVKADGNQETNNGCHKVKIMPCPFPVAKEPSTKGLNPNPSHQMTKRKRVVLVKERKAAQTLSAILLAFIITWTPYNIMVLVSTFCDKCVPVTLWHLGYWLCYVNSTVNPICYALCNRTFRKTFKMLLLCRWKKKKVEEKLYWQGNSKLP

[8] = molecular target: Parathyroid hormone/parathyroid hormone-related peptide receptor (Homo sapiens) (UniProt Q03431); assay: Antagonist activity at human PTH/PTH-related peptide receptor expressed in human SaOS2 assessed as inhibition of DPC-AJ1951-induced cAMP production; type: functional, cell-based; details: SAOS-2; how it was run: as §1
[9] = molecular target: T1, Parathyroid hormone/parathyroid hormone-related peptide receptor; assay: Antagonist activity at PTH/PTH-related peptide receptor expressed in HKRK-B28 cells assessed as inhibition of DPC-AJ1951-induced cAMP production; type: functional, cell-based; how it was run: as §1
[10] = molecular target: C-C chemokine receptor type 1 (Homo sapiens) (UniProt P32246); assay: Binding affinity to CCR1 at 20 uM
C-C chemokine receptor type 1 (Homo sapiens), sequence (P32246 whole entry): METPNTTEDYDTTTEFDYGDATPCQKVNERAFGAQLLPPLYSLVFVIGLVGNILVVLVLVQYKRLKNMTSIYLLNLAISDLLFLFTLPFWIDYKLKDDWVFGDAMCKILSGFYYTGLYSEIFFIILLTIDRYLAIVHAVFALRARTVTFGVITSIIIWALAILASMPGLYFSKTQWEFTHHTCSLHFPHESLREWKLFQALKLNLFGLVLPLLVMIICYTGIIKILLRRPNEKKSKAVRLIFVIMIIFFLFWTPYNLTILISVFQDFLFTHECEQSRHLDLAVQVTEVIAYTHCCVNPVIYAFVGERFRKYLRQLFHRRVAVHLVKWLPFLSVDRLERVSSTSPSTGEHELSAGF

[11] = molecular target: C-C chemokine receptor type 4 (Homo sapiens) (UniProt P51679); assay: Binding affinity to CCR4 at 20 uM
C-C chemokine receptor type 4 (Homo sapiens), sequence (P51679 whole entry): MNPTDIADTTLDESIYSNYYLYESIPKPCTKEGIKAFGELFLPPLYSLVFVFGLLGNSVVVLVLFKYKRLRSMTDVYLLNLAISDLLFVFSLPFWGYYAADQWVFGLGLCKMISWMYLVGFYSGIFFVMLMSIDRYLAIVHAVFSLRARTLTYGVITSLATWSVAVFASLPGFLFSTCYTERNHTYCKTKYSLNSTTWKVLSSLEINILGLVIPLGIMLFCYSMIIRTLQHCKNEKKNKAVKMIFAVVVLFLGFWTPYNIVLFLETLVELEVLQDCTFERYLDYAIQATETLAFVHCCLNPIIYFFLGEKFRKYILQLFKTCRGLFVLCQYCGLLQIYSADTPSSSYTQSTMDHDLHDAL

Substance-K receptor = Substance-K receptor (Homo sapiens, UniProt P21452); assay: Inhibition of neurokinin 2 receptor
[12] = molecular target: C-C chemokine receptor type 2 (Homo sapiens) (UniProt P41597); assay: Binding affinity to CCR2 at 20 uM
C-C chemokine receptor type 2 (Homo sapiens), sequence (P41597 whole entry, looked up): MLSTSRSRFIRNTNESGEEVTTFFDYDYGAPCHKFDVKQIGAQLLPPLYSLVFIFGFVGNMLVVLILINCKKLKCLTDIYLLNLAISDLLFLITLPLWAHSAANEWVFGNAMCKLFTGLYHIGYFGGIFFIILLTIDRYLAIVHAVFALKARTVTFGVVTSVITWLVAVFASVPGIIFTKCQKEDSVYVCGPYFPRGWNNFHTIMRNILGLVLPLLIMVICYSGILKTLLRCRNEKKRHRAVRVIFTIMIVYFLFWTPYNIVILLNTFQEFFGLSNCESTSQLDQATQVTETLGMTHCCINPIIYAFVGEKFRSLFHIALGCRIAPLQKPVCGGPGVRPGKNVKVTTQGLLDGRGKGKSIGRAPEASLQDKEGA

[13] = molecular target: Histamine H1 receptor (Homo sapiens) (UniProt P35367); assay: Inhibition of histamine H1 receptor at 20 uM
Histamine H1 receptor (Homo sapiens), sequence (P35367 whole entry): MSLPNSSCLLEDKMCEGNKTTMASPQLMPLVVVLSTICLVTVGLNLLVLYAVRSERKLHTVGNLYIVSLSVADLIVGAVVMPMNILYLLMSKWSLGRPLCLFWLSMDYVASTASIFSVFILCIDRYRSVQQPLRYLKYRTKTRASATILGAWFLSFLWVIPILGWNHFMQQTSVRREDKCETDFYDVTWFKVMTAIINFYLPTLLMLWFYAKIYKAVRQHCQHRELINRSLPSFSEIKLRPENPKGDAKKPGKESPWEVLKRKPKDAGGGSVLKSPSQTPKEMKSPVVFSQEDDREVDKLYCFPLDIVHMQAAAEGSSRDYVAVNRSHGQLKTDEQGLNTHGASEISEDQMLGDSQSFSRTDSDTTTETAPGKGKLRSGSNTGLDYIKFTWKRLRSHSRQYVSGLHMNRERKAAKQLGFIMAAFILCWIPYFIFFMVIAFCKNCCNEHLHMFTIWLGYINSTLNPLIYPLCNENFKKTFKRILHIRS

[14] = molecular target: 5-hydroxytryptamine receptor 2C (Homo sapiens) (UniProt P28335); assay: Inhibition of 5HT2C receptor at 20 uM
5-hydroxytryptamine receptor 2C (Homo sapiens), sequence (P28335 whole entry): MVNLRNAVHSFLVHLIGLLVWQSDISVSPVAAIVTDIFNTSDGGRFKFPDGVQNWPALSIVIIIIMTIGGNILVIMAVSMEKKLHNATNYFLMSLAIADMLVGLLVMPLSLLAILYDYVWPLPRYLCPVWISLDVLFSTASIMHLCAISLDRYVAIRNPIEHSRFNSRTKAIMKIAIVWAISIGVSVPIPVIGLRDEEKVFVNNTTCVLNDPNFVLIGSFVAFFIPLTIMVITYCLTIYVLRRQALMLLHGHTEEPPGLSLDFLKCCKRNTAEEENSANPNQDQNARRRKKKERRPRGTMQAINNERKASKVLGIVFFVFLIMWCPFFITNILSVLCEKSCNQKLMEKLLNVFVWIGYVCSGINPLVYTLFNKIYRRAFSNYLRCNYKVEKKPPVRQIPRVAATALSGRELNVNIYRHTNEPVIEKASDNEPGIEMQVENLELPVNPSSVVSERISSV

[15] = molecular target: Parathyroid hormone/parathyroid hormone-related peptide receptor (Homo sapiens) (UniProt Q03431); assay: Antagonist activity at human PTH/PTH-related peptide receptor expressed in human CL0153 cells assessed as inhibition of DPC-AJ1951-induced cAMP production; type: functional, cell-based; how it was run: as §1
[16] = molecular target: Parathyroid hormone/parathyroid hormone-related peptide receptor (Rattus norvegicus) (UniProt P25961); assay: Antagonist activity at rat PTH/PTH-related peptide receptor expressed in rat UMR106 cells assessed as inhibition of DPC-AJ1951-induced cAMP production; type: functional, cell-based; how it was run: as §1
[17] = molecular target: Alpha-1D adrenergic receptor (Homo sapiens, UniProt P25100); assay: Inhibition of adrenergic Alpha-1D receptor
Alpha-1D adrenergic receptor, sequence (P25100 whole entry): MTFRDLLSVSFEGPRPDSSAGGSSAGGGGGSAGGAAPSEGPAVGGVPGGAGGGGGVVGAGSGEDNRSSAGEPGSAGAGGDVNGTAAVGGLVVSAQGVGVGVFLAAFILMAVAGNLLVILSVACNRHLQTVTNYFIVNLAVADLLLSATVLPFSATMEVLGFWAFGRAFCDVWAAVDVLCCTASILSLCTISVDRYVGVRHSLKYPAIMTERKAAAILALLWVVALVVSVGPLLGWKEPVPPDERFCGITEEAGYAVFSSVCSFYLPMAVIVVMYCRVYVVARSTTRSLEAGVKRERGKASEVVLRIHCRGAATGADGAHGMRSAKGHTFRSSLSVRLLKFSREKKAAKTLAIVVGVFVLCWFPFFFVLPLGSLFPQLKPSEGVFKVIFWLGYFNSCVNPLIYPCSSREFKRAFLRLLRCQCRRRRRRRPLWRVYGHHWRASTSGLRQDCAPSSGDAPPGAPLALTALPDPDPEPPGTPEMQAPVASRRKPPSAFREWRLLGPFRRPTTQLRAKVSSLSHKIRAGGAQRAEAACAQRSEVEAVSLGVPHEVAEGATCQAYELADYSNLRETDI

[18] = molecular target: C-X-C chemokine receptor type 2 (Homo sapiens) (UniProt P25025); assay: Inhibition of CXCR2 at 20 uM
C-X-C chemokine receptor type 2 (Homo sapiens), sequence (P25025 whole entry): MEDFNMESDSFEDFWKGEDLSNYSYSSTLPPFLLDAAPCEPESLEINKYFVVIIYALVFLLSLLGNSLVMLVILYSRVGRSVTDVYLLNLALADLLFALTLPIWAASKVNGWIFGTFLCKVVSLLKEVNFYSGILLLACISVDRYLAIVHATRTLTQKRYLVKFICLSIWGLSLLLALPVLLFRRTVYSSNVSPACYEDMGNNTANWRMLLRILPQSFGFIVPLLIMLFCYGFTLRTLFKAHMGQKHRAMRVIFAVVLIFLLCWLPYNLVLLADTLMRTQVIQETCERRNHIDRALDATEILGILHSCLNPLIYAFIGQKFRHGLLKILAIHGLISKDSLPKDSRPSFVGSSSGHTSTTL

[19] = molecular target: D(2) dopamine receptor (Homo sapiens) (UniProt P14416); assay: Inhibition of dopamine D2 receptor at 20 uM
[20] = molecular target: T1, Parathyroid hormone/parathyroid hormone-related peptide receptor; assay: Displacement of [125I]DPC-AJ1951 from PTH/PTH-related peptide receptor expressed in HKRK-B28 cells; type: cell-based
How it was run: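 Whole HKRK-B28 cells plated at 30,000/well and incubated overnight at 37°C, 5% CO2. Incubated 3 h at room temperature, washed three times, bound radioactivity counted by scintillation.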

[21] = molecular target: Alpha-1B adrenergic receptor (Homo sapiens) (UniProt P35368); assay: Inhibition of adrenergic Alpha-1B receptor at 20 uM
[22] = molecular target: C-C chemokine receptor type 5 (Homo sapiens) (UniProt P51681); assay: Binding affinity to CCR5 at 20 uM
C-C chemokine receptor type 5 (Homo sapiens), sequence (P51681 whole entry, looked up): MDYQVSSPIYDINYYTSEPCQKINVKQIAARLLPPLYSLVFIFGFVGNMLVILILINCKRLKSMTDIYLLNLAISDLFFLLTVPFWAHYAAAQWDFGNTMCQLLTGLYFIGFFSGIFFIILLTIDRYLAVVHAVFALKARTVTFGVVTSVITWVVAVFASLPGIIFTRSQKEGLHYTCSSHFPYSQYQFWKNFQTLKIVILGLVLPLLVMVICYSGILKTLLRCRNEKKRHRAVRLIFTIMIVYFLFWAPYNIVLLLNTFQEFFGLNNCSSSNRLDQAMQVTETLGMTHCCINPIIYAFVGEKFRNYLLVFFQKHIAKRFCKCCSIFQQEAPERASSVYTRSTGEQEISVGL

[23] = molecular target: T1, Parathyroid hormone/parathyroid hormone-related peptide receptor; assay: Activity at human PTH/PTH-related peptide receptor expressed in HEK293 cells assessed as induction of luciferase activity by CRE-luciferase reporter assay; type: functional, cell-based
[24] = molecular target: T1, Parathyroid hormone/parathyroid hormone-related peptide receptor; assay: Activity at human PTH/PTH-related peptide receptor expressed in SAOS2 cells assessed as cAMP formation; type: functional, cell-based, SAOS-2
How it was run: (§2)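 Nonconfluent cells grown at 37°C in DMEM with 10% FBS, refed 12–24 h before assay. Rinsed with warm PBS, detached with prewarmed EDTA (37°C, 5–10 min), spun at 300 × g for 5 min. Resuspended in HBSS/5 mM Hepes/0.1% BSA/0.5 mM IBMX, pH 7.4. cAMP read by AlphaScreen.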

[25] = molecular target: T2, Parathyroid hormone/parathyroid hormone-related peptide receptor (Rattus norvegicus, UniProt P25961); assay: Activity at rat PTH/PTH-related peptide receptor expressed in rat UMR106 cells assessed as cAMP formation; type: functional, cell-based; how it was run: as §2
T2 sequence (P25961 whole entry): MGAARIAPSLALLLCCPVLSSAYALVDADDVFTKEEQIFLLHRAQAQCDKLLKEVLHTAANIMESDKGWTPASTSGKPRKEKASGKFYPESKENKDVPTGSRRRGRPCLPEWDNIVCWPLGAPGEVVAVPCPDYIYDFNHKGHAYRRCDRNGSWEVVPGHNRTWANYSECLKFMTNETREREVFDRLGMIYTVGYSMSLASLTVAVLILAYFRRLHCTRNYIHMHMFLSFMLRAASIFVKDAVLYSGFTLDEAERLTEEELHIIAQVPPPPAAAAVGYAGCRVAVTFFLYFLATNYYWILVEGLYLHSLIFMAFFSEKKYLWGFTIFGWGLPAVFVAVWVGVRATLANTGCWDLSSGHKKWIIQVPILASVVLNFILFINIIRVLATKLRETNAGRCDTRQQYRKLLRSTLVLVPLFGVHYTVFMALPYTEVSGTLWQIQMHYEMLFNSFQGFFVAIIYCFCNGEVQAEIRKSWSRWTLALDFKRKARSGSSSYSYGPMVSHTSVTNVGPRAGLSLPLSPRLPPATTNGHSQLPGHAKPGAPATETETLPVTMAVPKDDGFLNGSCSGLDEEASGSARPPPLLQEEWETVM

CC[C@@H]1O[C@](/C=C/C2CC2)(C(F)(F)F)c2c(ccc(F)c2F)NC1=O
Activity [1]: inactive
Activity [2]: inactive
Activity [3]: inactive
IC50 [4]: 10.4 µM
IC50 [5]: 15 µM
IC50 [6]: 68 µM
Activity [7]: inactive
Activity [8]: Active
IC50 [9]: 5.78 µM
Activity [10]: inactive
Activity [11]: inactive
IC50 (Substance-K receptor): 28 µM
Activity [12]: inactive
Activity [13]: inactive
Activity [14]: inactive
Activity [15]: Active
Activity [16]: Active
IC50 [17]: 13.8 µM
Activity [18]: inactive
Activity [19]: inactive
IC50 [20]: 0.99 µM
Activity [21]: inactive
Activity [22]: inactive

CC[C@H](C)[C@H](NC(=O)[C@H](CCC(=O)O)NC(=O)[C@H](C)NC(=O)[C@@H](NC(=O)[C@H](C)N)C(C)C)C(=O)N[C@@H](CCC(N)=O)C(=O)N[C@@H](CC(C)C)C(=O)N[C@@H](CCSC)C(=O)N[C@@H](Cc1cnc[nH]1)C(=O)N[C@@H](CCC(N)=O)C(=O)N[C@@H](CCCCN=C(N)N)C(=O)N[C@@H](C)C(=O)N[C@@H](CCCCN)C(=O)N[C@@H](Cc1c[nH]c2ccccc12)C(N)=O (H-AVAEIQLMHQ[hArg]AKW-NH2)
EC50 [23]: 32 nM
EC50 [24]: 800 nM
EC50 [25]: 155 nM
IC50 [20]: 10.5 µM

CC[C@H](C)[C@H](NC(=O)[C@H](CCC(=O)O)NC(=O)[C@H](C)NC(=O)[C@@H](NC(=O)[C@H](C)N)C(C)C)C(=O)N[C@@H](CCC(N)=O)C(=O)N[C@@H](CC(C)C)C(=O)N[C@@H](CCSC)C(=O)N[C@@H](Cc1cnc[nH]1)C(=O)N[C@@H](CCC(N)=O)C(=O)N[C@@H](CCCCNC(=N)N)C(=O)N[C@@H](C)C(=O)N[C@@H](CCCCN)C(=O)N[C@@H](Cc1c[nH]c2ccccc12)C(=O)N[C@@H](CCCCNC(=O)c1ccccc1-c1c2ccc(=O)cc-2oc2cc(O)ccc12)C(N)=O (H-AVAEIQLMHQ[hArg]AKWK(X1)-NH2)
EC50 [23]: 53 nM
EC50 [24]: 1000 nM
EC50 [25]: 251 nM
IC50 [20]: 10.1 µM

CCCC[C@H](NC(=O)[C@H](CC(C)C)NC(=O)[C@H](CCC(N)=O)NC(=O)[C@@H](NC(=O)[C@H](CCC(=O)O)NC(=O)[C@H](C)NC(=O)[C@@H](NC(=O)[C@H](C)N)C(C)C)[C@@H](C)CC)C(=O)N[C@@H](Cc1cnc[nH]1)C(=O)N[C@@H](CCC(N)=O)C(=O)N[C@@H](CCCCNC(=N)N)C(=O)N[C@@H](C)C(=O)N[C@@H](CCCCN)C(=O)N[C@@H](Cc1c[nH]c2ccccc12)C(=O)N[C@@H](Cc1ccc(O)cc1)C(N)=O (H-AVAEIQL[Nle]HQ[hArg]AKWY-NH2)
EC50 [23]: 26 nM
EC50 [24]: 1460 nM
EC50 [25]: 129 nM
IC50 [20]: 2.19 µM
